Data taken from ChEMBL document CHEMBL1147868, “Synthesis of novel triazole derivatives as inhibitors of cytochrome P450 14alpha-demethylase (CYP51)” (2007).
In brackets after ≈: the same amount, converted by molar mass.

Tests used:
Assay type in all cases: functional
[1] = test system: Cryptococcus neoformans; experiment: Antifungal activity against Cryptococcus neoformans ATCC BLS108 after 72 hrs by micro-broth dilution method
Method in brief: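 This ATCC standard quality-control strain was tested in every assay by NCCLS microdilution. Test agents were dissolved in DMSO and serially diluted in growth medium. Cultures were incubated at 35 C and read at 72 h. MIC80 was the first well with approximately 80% reduced growth relative to the drug-free well.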

[2] = test system: Trichophyton rubrum; experiment: Antifungal activity against Trichophyton rubrum after 7 days by microbroth dilution method; conditions: 168 h
Method in brief: (§1)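 Clinical isolates supplied by a hospital were tested by NCCLS broth microdilution. Compounds were dissolved in DMSO, serially diluted in growth medium, inoculated and incubated at 35 C. Growth was read at 7 days for filamentous fungi. MIC80 was taken as the first well with about 80% less growth than the drug-free well.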

[3] = test system: Candida albicans; experiment: Antifungal activity against Candida albicans ATCC Y0109 after 24 hrs by micro-broth dilution method
Method in brief: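 An ATCC standard quality-control strain was included in each run of an NCCLS micro-broth dilution assay. Compounds were dissolved in DMSO, serially diluted in growth medium and incubated at 35 C. Reading was at 24 h, and MIC80 was the first well showing roughly 80% growth reduction versus the drug-free control.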

[4] = test system: Candida tropicalis; experiment: Antifungal activity against Candida tropicalis after 7 days by micro-broth dilution method; conditions: 168 h
Method in brief: (§2)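 Micro-broth dilution followed NCCLS methods, using an ATCC standard quality-control strain for C. parapsilosis and a clinical isolate for C. tropicalis. Compounds were dissolved in DMSO, serially diluted in growth medium and incubated at 35 C. MIC80 was the first well with about 80% growth reduction compared with the drug-free well.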

[5] = test system: Aspergillus fumigatus; experiment: Antifungal activity against Aspergillus fumigatus after 7 days by micro-broth dilution method; conditions: 168 h; method in brief: as §1
[6] = test system: Fonsecaea compacta; experiment: Antifungal activity against Fonsecaea compacta after 7 days by micro-broth dilution method; conditions: 168 h; method in brief: as §1
[7] = test system: Candida parapsilosis; experiment: Antifungal activity against Candida parapsilosis ATCC 0306392 after 7 days by micro-broth dilution method; conditions: Lodderomyces parapsilosis, ATCC 0306392, 168 h; method in brief: as §2
[8] = test system: Microsporum; experiment: Antifungal activity against Microsporum gypseum after 7 days by micro-broth dilution method; conditions: 168 h; method in brief: as §1

Structure (SMILES)	MIC80 [1] [µg/mL]	MIC80 [2] [µg/mL]	MIC80 [3] [µg/mL]	MIC80 [4] [µg/mL]	MIC80 [5] [µg/mL]	MIC80 [6] [µg/mL]	MIC80 [7] [µg/mL]	MIC80 [8] [µg/mL]
CCC(C)n1ncn(-c2ccc(N3CCN(c4ccc(OCC5COC(Cn6cncn6)(c6ccc(Cl)cc6Cl)O5)cc4)CC3)cc2)c1=O (stereo not given) [ITRACONAZOLE]	1 (≈ 1.42 µM)	0.0152 (≈ 0.0215 µM)	1 (≈ 1.42 µM)	0.25 (≈ 0.354 µM)	1 (≈ 1.42 µM)	0.25 (≈ 0.354 µM)	0.25 (≈ 0.354 µM)	0.0152 (≈ 0.0215 µM)
Cc1cccc(C(=O)Nc2ccc(N3CCN(CC(O)(Cn4cncn4)c4ccc(F)cc4F)CC3)c(F)c2)c1 (stereo not given)	0.0625 (≈ 0.114 µM)	0.0625 (≈ 0.114 µM)	0.0625 (≈ 0.114 µM)	0.0152 (≈ 0.0276 µM)	1 (≈ 1.82 µM)	0.25 (≈ 0.454 µM)	0.0152 (≈ 0.0276 µM)	0.0152 (≈ 0.0276 µM)
CCc1ccc(C(=O)Nc2ccc(N3CCN(CC(O)(Cn4cncn4)c4ccc(F)cc4F)CC3)c(F)c2)cc1 (stereo not given)	0.0625 (≈ 0.111 µM)	0.0625 (≈ 0.111 µM)	0.25 (≈ 0.443 µM)	0.0625 (≈ 0.111 µM)	1 (≈ 1.77 µM)	0.0625 (≈ 0.111 µM)	4 (≈ 7.08 µM)	0.25 (≈ 0.443 µM)
Cc1ccc(C(=O)Nc2ccc(N3CCN(CC(O)(Cn4cncn4)c4ccc(F)cc4F)CC3)c(F)c2)cc1 (stereo not given)	0.0625 (≈ 0.114 µM)	0.0625 (≈ 0.114 µM)	0.0625 (≈ 0.114 µM)	0.0152 (≈ 0.0276 µM)	1 (≈ 1.82 µM)	0.0625 (≈ 0.114 µM)	0.0152 (≈ 0.0276 µM)	1 (≈ 1.82 µM)
O=C(Nc1ccc(N2CCN(CC(O)(Cn3cncn3)c3ccc(F)cc3F)CC2)c(F)c1)c1ccccc1F (stereo not given)	0.0152 (≈ 0.0274 µM)	0.0152 (≈ 0.0274 µM)	0.0152 (≈ 0.0274 µM)	0.0152 (≈ 0.0274 µM)	4 (≈ 7.21 µM)	0.0625 (≈ 0.113 µM)	< 0.0039	0.0625 (≈ 0.113 µM)
O=[N+]([O-])c1ccc(N2CCN(CC(O)(Cn3cncn3)c3ccc(F)cc3F)CC2)c(F)c1 (stereo not given)	0.0152 (≈ 0.0329 µM)	0.0152 (≈ 0.0329 µM)	0.0152 (≈ 0.0329 µM)	0.0152 (≈ 0.0329 µM)	1 (≈ 2.16 µM)	0.0625 (≈ 0.135 µM)	0.0039 (≈ 0.00843 µM)	0.0152 (≈ 0.0329 µM)
CC(=O)N1CCN(c2ccc(OC[C@H]3CO[C@](Cn4ccnc4)(c4ccc(Cl)cc4Cl)O3)cc2)CC1 [KETOCONAZOLE]	0.0625 (≈ 0.118 µM)	0.0625 (≈ 0.118 µM)	0.0625 (≈ 0.118 µM)	0.0625 (≈ 0.118 µM)	1 (≈ 1.88 µM)	0.0625 (≈ 0.118 µM)	0.0625 (≈ 0.118 µM)	0.0039 (≈ 0.00734 µM)
C[C@@H](c1ncncc1F)[C@](O)(Cn1cncn1)c1ccc(F)cc1F [VORICONAZOLE]	0.0152 (≈ 0.0435 µM)	0.0039 (≈ 0.0112 µM)	0.0152 (≈ 0.0435 µM)	0.25 (≈ 0.716 µM)	> 64	0.0152 (≈ 0.0435 µM)	1 (≈ 2.86 µM)	0.0039 (≈ 0.0112 µM)

Second part, the compound after the results:

MIC80 [1] [µg/mL]	MIC80 [2] [µg/mL]	MIC80 [3] [µg/mL]	MIC80 [4] [µg/mL]	MIC80 [5] [µg/mL]	MIC80 [6] [µg/mL]	MIC80 [7] [µg/mL]	MIC80 [8] [µg/mL]	Structure (SMILES)
1 (≈ 1.69 µM)	1 (≈ 1.69 µM)	1 (≈ 1.69 µM)	1 (≈ 1.69 µM)	16 (≈ 27 µM)	0.0625 (≈ 0.105 µM)	1 (≈ 1.69 µM)	0.0625 (≈ 0.105 µM)	CCCCc1ccc(C(=O)Nc2ccc(N3CCN(CC(O)(Cn4cncn4)c4ccc(F)cc4F)CC3)c(F)c2)cc1 (stereo not given)
0.25 (≈ 0.443 µM)	0.0625 (≈ 0.111 µM)	0.25 (≈ 0.443 µM)	0.0625 (≈ 0.111 µM)	1 (≈ 1.77 µM)	0.25 (≈ 0.443 µM)	0.0152 (≈ 0.0269 µM)	0.0152 (≈ 0.0269 µM)	Cc1ccc(C(=O)Nc2ccc(N3CCN(CC(O)(Cn4cncn4)c4ccc(F)cc4F)CC3)c(F)c2)cc1C (stereo not given)
0.0625 (≈ 0.108 µM)	0.25 (≈ 0.432 µM)	1 (≈ 1.73 µM)	0.25 (≈ 0.432 µM)	4 (≈ 6.91 µM)	0.25 (≈ 0.432 µM)	0.25 (≈ 0.432 µM)	0.25 (≈ 0.432 µM)	CC(C)c1ccc(C(=O)Nc2ccc(N3CCN(CC(O)(Cn4cncn4)c4ccc(F)cc4F)CC3)c(F)c2)cc1 (stereo not given)
0.0625 (≈ 0.116 µM)	0.0152 (≈ 0.0283 µM)	0.0625 (≈ 0.116 µM)	0.0039 (≈ 0.00727 µM)	1 (≈ 1.86 µM)	0.25 (≈ 0.466 µM)	0.0152 (≈ 0.0283 µM)	0.0152 (≈ 0.0283 µM)	O=C(Nc1ccc(N2CCN(CC(O)(Cn3cncn3)c3ccc(F)cc3F)CC2)c(F)c1)c1ccccc1 (stereo not given)
0.0625 (≈ 0.102 µM)	0.0039 (≈ 0.00634 µM)	0.0625 (≈ 0.102 µM)	0.0152 (≈ 0.0247 µM)	1 (≈ 1.62 µM)	0.25 (≈ 0.406 µM)	0.0152 (≈ 0.0247 µM)	0.0625 (≈ 0.102 µM)	O=C(Nc1ccc(N2CCN(CC(O)(Cn3cncn3)c3ccc(F)cc3F)CC2)c(F)c1)c1ccccc1Br (stereo not given)
0.25 (≈ 0.419 µM)	0.25 (≈ 0.419 µM)	0.0625 (≈ 0.105 µM)	0.0039 (≈ 0.00654 µM)	1 (≈ 1.68 µM)	0.25 (≈ 0.419 µM)	0.0625 (≈ 0.105 µM)	0.25 (≈ 0.419 µM)	COc1ccc(C(=O)Nc2ccc(N3CCN(CC(O)(Cn4cncn4)c4ccc(F)cc4F)CC3)c(F)c2)cc1OC (stereo not given)
0.0152 (≈ 0.0351 µM)	0.25 (≈ 0.578 µM)	0.25 (≈ 0.578 µM)	4 (≈ 9.25 µM)	4 (≈ 9.25 µM)	0.25 (≈ 0.578 µM)	0.25 (≈ 0.578 µM)	0.0625 (≈ 0.145 µM)	Nc1ccc(N2CCN(CC(O)(Cn3cncn3)c3ccc(F)cc3F)CC2)c(F)c1 (stereo not given)
